Test results as given in ChEMBL document CHEMBL5252659, “Discovery of a Potent and Selective Naphthyridine-Based Chemical Probe for Casein Kinase 2” (ACS Med Chem Lett, 2023).
≈ marks a conversion by molar mass, not a printed value. Blank lines part the entries; values can stand above or below the molecule they belong to. Calls of active or inactive are those of the source. The calls are words filed in the database; no cut-off is given here.

Assays:
[1] = Aqueous kinetic solubility of compound in PBS at pH 7.4 incubated for 24 hrs by Chemiluminescent nitrogen determination assay; assay type: physicochemical; settings: for solubility kinetic at 24 h: PBS, pH 7.4, read-out: Kinetic_solubility; for Kinetic_solubility: buffer, pH 7.4, 24 h
[2] = (§1) Antiproliferative activity against human RM-82 cells assessed as inhibition of cell proliferation at 1 uM incubated for 5 days by WST-1 assay; assay type: functional; parameters: scale not given: the % may be the effect or the level left; settings: time 5 day
[3] = (§2) Antiproliferative activity against human STA-ET-1 cells assessed as inhibition of cell proliferation at 1 uM incubated for 5 days by WST-1 assay; assay type: functional; parameters: scale not given: the % may be the effect or the level left; settings: time 5 day
Summary of the method: (§3)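 Ewing sarcoma cell lines were exposed to a single 1 μM concentration for 5 days. Viability was reported as percent viability, as part of a preliminary single-dose screen.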

[4] = (§4) Antiproliferative activity against human STA-ET-10 cells assessed as inhibition of cell proliferation at 1 uM incubated for 5 days by WST-1 assay; assay type: functional; parameters: scale not given: the % may be the effect or the level left; settings: time 5 day; summary of the method: as §3
[5] = Permeability of compound incubated for 5 hrs by PAMPA based CLND assay; assay type: ADME
[6] = tested on: MDA-MB-231; assay: Anticancer activity against human MDA-MB-231 cells assessed as cell growth inhibition at 2 to 10 uM incubated for 24 to 72 hrs by WST-1 assay; settings: dose 2-10 µM, time lower […], time upper 72.0 hrs
[7] = tested on: RM-82; assay: as §1; assay type: functional; settings: time 5.0 day
[8] = tested on: STA-ET-1; assay: as §2; assay type: functional; settings: time 5.0 day; summary of the method: as §3
[9] = tested on: STA-ET-10; assay: as §4; assay type: functional; settings: time 5.0 day; summary of the method: as §3
[10] = target: Death-associated protein kinase 2 (Homo sapiens, UniProt Q9UIK4); assay: Inhibition of wild type human DAPK2 in presence of ATP by radiometric kinase assay
Sequence of Death-associated protein kinase 2 (Q9UIK4 whole entry): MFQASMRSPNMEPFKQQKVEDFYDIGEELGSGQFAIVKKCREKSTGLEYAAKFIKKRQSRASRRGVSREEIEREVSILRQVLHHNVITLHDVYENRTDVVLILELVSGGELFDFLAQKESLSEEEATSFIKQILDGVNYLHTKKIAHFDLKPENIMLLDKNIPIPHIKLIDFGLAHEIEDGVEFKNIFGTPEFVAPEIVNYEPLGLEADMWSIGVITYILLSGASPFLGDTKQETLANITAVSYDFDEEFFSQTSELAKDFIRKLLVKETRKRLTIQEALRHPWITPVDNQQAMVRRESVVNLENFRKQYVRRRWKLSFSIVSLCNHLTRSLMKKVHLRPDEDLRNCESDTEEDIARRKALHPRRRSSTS

[11] = target: T1, Homeodomain-interacting protein kinase 2 (Homo sapiens, UniProt Q9H2X6); assay: Inhibition of wild type human HIPK2 in presence of ATP by radiometric kinase assay
Target sequence in this assay (Q9H2X6 whole entry): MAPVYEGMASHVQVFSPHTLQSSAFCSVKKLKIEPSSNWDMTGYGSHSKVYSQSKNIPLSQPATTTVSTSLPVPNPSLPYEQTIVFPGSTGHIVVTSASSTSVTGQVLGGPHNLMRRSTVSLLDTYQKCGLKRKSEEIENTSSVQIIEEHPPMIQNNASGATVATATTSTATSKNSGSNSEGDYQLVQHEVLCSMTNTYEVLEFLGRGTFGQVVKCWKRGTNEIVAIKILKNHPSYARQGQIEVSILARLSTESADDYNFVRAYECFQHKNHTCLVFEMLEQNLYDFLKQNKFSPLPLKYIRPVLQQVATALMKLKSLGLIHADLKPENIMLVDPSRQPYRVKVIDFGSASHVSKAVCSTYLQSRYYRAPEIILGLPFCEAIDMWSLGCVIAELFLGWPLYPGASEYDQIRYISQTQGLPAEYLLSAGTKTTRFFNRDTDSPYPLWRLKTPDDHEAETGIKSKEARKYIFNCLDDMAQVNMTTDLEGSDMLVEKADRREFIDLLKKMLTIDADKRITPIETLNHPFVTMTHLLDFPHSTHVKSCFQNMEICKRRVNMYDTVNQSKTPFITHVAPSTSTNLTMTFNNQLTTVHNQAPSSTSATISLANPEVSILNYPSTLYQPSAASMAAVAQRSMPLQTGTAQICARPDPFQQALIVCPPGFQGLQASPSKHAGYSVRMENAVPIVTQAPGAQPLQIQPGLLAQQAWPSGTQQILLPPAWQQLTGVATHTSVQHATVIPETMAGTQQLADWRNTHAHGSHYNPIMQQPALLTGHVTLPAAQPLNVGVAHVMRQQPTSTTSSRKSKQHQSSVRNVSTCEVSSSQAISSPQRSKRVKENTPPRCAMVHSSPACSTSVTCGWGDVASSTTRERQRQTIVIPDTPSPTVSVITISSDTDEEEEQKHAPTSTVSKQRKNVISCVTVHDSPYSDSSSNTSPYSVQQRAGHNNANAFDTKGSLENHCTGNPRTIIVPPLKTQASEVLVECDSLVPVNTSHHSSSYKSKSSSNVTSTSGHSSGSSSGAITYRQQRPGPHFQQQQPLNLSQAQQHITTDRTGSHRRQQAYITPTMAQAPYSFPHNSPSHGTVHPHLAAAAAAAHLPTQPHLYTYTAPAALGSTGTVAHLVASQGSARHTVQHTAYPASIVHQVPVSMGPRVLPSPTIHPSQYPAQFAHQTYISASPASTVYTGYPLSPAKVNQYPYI

[12] = tested on: AMO1; assay: Antiproliferative activity against human AMO1 cells assessed as inhibition of cell proliferation at 1 uM incubated for 5 days by WST-1 assay; assay type: functional; parameters: scale not given: the % may be the effect or the level left; settings: time 5 day
[13] = tested on: L-363; assay: Antiproliferative activity against human L-363 cells assessed as inhibition of cell proliferation at 1 uM incubated for 5 days by WST-1 assay; assay type: functional; parameters: scale not given: the % may be the effect or the level left; settings: time 5 day
[14] = target: T1, Homeodomain-interacting protein kinase 2; assay: Inhibition of wild type human HIPK2 at 1 uM by DiscoverX scanMAX assay relative to control; values are per cent of control
Target sequence in this assay (Q9H2X6 whole entry, looked up): as the sequence (Q9H2X6 whole entry) above

[15] = tested on: AMO1; assay: Antiproliferative activity against pomalidomide resistant human AMO1 cells assessed as inhibition of cell proliferation at 1 uM incubated for 5 days by WST-1 assay; assay type: functional; parameters: scale not given: the % may be the effect or the level left; settings: time 5 day
[16] = tested on: L-363; assay: Antiproliferative activity against carfilzomib-resistant human L-363 cells assessed as inhibition of cell proliferation at 1 uM incubated for 5 days by WST-1 assay; assay type: functional; parameters: scale not given: the % may be the effect or the level left; settings: time 5 day
[17] = tested on: L-363; assay: Antiproliferative activity against bortezomib-resistant human L-363 cells assessed as inhibition of cell proliferation at 1 uM incubated for 5 days by WST-1 assay; assay type: functional; parameters: scale not given: the % may be the effect or the level left; settings: time 5 day
[18] = Antiproliferative activity against human MUG-Chor1 cells assessed as inhibition of cell proliferation at 1 uM incubated for 5 days by WST-1 assay; assay type: functional; parameters: scale not given: the % may be the effect or the level left; settings: time 5 day
[19] = target: T2, Casein kinase II subunit alpha (Homo sapiens, UniProt P68400); assay: Inhibition of C-terminal Nano-Luc fused human CK2alpha expressed in HEK293 cells using NanoBRET NanoGlo substrate in presence of tracer K10 by NanoBRET assay; assay type: cell-based
T2 sequence (P68400 whole entry, the tested form may be a part): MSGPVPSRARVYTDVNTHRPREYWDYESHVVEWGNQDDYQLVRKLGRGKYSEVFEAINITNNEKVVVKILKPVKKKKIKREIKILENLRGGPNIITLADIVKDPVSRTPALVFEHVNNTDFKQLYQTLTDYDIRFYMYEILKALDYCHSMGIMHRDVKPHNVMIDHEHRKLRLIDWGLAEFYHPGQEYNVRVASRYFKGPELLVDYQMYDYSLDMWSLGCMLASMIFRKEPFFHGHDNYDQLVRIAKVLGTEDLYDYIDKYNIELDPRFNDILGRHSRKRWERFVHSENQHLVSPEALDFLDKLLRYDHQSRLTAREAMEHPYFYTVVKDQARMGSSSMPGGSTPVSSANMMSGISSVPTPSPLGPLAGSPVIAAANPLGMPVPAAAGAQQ

[20] = target: T3, Casein kinase II subunit alpha' (Homo sapiens, UniProt P19784); assay: Inhibition of C-terminal Nano-Luc fused human CK2alpha' expressed in HEK293 cells using NanoBRET NanoGlo substrate in presence of tracer K5 by NanoBRET assay; assay type: cell-based
T3 sequence (P19784 whole entry, the tested form may be a part): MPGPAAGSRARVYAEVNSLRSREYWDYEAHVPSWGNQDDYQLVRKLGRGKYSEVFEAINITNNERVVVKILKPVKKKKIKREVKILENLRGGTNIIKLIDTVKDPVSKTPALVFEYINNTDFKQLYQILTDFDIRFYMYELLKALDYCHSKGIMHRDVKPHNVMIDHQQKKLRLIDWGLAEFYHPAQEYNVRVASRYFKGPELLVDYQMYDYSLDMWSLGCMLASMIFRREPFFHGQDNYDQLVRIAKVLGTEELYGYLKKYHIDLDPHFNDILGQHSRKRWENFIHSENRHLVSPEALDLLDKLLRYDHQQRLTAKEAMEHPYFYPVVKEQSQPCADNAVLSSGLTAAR

[21] = target: T2, Casein kinase II subunit alpha; assay: Inhibition of wild type human CK2alpha in presence of ATP by radiometric kinase assay
[22] = target: T3, Casein kinase II subunit alpha'; assay: Inhibition of wild type human CK2alpha' in presence of ATP by radiometric kinase assay
[23] = target: Phosphatidylinositol 4-phosphate 5-kinase type-1 gamma (Homo sapiens) (UniProt O60331); assay: Inhibition of wild type human PIP5K1C at 1 uM by DiscoverX scanMAX assay relative to control; values are per cent of control
Sequence of Phosphatidylinositol 4-phosphate 5-kinase type-1 gamma (Homo sapiens) (O60331 whole entry): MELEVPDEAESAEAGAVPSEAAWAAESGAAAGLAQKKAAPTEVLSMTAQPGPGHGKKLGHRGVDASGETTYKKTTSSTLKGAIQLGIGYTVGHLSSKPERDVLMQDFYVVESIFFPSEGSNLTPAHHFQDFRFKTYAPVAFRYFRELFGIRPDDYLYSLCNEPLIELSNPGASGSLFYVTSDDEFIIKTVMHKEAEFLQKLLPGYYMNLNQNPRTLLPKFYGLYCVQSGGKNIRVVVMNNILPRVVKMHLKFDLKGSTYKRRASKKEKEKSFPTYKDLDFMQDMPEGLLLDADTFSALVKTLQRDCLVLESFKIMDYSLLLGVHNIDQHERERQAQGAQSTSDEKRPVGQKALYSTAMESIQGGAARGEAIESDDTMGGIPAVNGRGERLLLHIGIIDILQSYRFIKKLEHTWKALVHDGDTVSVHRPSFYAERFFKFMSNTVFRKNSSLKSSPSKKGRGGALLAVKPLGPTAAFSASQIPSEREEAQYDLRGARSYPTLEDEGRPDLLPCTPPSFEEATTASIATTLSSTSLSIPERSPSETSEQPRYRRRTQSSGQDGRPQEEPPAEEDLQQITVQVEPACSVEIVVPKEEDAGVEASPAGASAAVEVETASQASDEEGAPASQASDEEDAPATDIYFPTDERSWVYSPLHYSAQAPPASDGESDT

solubility kinetic at 24 h [1]: 168 µM (≈ 53.2 µg/mL)
SMILES: O=C(O)c1ccc2c(c1)nc(Nc1ccccc1)c1ncncc12

Kinetic_solubility [1]: 32.8 µM
SMILES: O=C(O)c1ccc2c(c1)nc(Nc1ccc3ccccc3c1)c1ccncc12

solubility kinetic at 24 h [1]: 211 µM (≈ 69.6 µg/mL)
IC50 [11]: 600 nM
permeability [5]: Permeable
residual activity [14]: 30%
SMILES: O=C(O)c1ccc2c(c1)nc(NCc1ccccc1)c1ncncc12
IC50 [10]: 1500 nM
Activity [12]: 44%
Activity [13]: 36%
Activity [7]: inactive
Activity [8]: inactive
Activity [9]: inactive

solubility kinetic at 24 h [1]: 188 µM (≈ 67.8 µg/mL)
SMILES: O=C(O)c1ccc2c(c1)nc(NCCc1cccc(F)c1)c1ccncc12

solubility kinetic at 24 h [1]: 171 µM (≈ 58.9 µg/mL)
SMILES: O=C(O)c1ccc2c(c1)nc(NCCc1ccccc1)c1ccncc12

IC50 [19]: > 10 µM
IC50 [20]: > 10 µM
IC50 [21]: > 10 µM
IC50 [22]: > 10 µM
residual activity [23]: 15%
SMILES: O=C(O)c1ccc2c(c1)nc(NCc1ccccc1)c1ncccc12

solubility kinetic at 24 h [1]: 237 µM (≈ 78.9 µg/mL)
SMILES: O=C(O)c1ccc2c(c1)nc(Nc1cccc(F)c1)c1ccncc12

Kinetic_solubility [1]: 131.7 µM
SMILES: N#Cc1cccc(Nc2nc3cc(C(=O)O)ccc3c3cnccc23)c1
Activity [7]: inactive
Activity [8]: inactive
Activity [9]: inactive

Kinetic_solubility [1]: 25.3 µM
SMILES: O=C(O)c1ccc2c(c1)nc(Nc1ccc(Cl)cc1)c1ccncc12

The remaining lines, values behind:

SMILES: COc1cccc(CCNc2nc3cc(C(=O)O)ccc3c3cnccc23)c1
solubility kinetic at 24 h [1]: 180 µM (≈ 67.4 µg/mL)

SMILES: O=C(O)c1ccc2c(c1)nc(NCc1ccccc1)c1ccncc12
solubility kinetic at 24 h [1]: 202 µM (≈ 66.7 µg/mL)

SMILES: O=C(O)c1ccc2c(c1)nc(Nc1ccc(F)c(Cl)c1)c1ncncc12
Kinetic_solubility [1]: 49.1 µM

SMILES: O=C(O)c1ccc2c(c1)nc(Nc1cccc(Cl)c1)c1ccncc12 [SILMITASERTIB]
Kinetic_solubility [1]: 277.1 µM
Activity [2]: 63%
Activity [3]: 21%
Activity [4]: 63%
permeability [5]: Permeable
Activity [6]: Active

SMILES: O=C(O)c1ccc2c(c1)nc(Nc1ccc3ccccc3c1)c1ncncc12
Kinetic_solubility [1]: 54.3 µM

SMILES: N#Cc1cccc(Nc2nc3cc(C(=O)O)ccc3c3cncnc23)c1
Kinetic_solubility [1]: 66.7 µM
Activity [7]: inactive
Activity [8]: inactive
Activity [9]: inactive

SMILES: O=C(O)c1ccc2c(c1)nc(NCCc1ccccc1)c1ncncc12
Kinetic_solubility [1]: 146.4 µM

SMILES: COc1cccc(CCNc2nc3cc(C(=O)O)ccc3c3cncnc23)c1
solubility kinetic at 24 h [1]: 152 µM (≈ 56.8 µg/mL)

SMILES: O=C(O)c1ccc2c(c1)nc(Nc1cccc(F)c1)c1ncncc12
solubility kinetic at 24 h [1]: 192 µM (≈ 64.2 µg/mL)

SMILES: COc1cccc(Nc2nc3cc(C(=O)O)ccc3c3cnccc23)c1
solubility kinetic at 24 h [1]: 190 µM (≈ 65.8 µg/mL)

SMILES: O=C(O)c1ccc2c(c1)nc(Nc1ccc(Cl)cc1)c1ncncc12
solubility kinetic at 24 h [1]: 209 µM (≈ 73.3 µg/mL)

SMILES: O=C(O)c1ccc2c(c1)nc(NCCc1cccc(F)c1)c1ncncc12
Kinetic_solubility [1]: 147 µM

SMILES: CCC(=O)Nc1cc(Nc2cc(NC3CC3)n3ncc(C#N)c3n2)ccc1C
Activity [12]: 9%
Activity [15]: 9%
Activity [13]: 9%
Activity [16]: 9%
Activity [17]: 9%
Activity [8]: inactive
Activity [9]: inactive
Activity [18]: 55%

SMILES: O=C(O)c1ccc2c(c1)nc(Nc1ccccc1Cl)c1ncncc12
Kinetic_solubility [1]: 121.8 µM

SMILES: O=C(O)c1ccc2c(c1)nc(Nc1ccc(F)c(Cl)c1)c1ccncc12
Kinetic_solubility [1]: 148.4 µM

SMILES: O=C(O)c1ccc2c(c1)nc(NCCc1cccc(Cl)c1)c1ncncc12
Kinetic_solubility [1]: 109.1 µM

SMILES: O=C(O)c1ccc2c(c1)nc(Nc1ccccc1)c1ccncc12
solubility kinetic at 24 h [1]: 184 µM (≈ 58.1 µg/mL)

SMILES: O=C(O)c1ccc2c(c1)nc(NCCc1cccc(Cl)c1)c1ccncc12
solubility kinetic at 24 h [1]: 184 µM (≈ 69.5 µg/mL)
